According to ChEMBL document CHEMBL4396917, “Synthesis and biological evaluation of novel benzylidene-succinimide derivatives as noncytotoxic antiangiogenic inhibitors with anticolorectal cancer activity in vivo” (Eur J Med Chem, 2019):

Assays:
HUVEC [1] = test: Antimigratory activity in HUVEC assessed as reduction in VEGF-induced cell migration at 2.5 uM measured after 24 hrs by wound healing assay relative to control; type: functional; details: Homo sapiens
Summary of the method: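 Confluent HUVECs starved 12 h in M200 with 2% FBS, scratched with pipette tip; fresh M200 with 25 ng/mL VEGF plus vehicle, 2.5 μM sunitinib or compound (1, 2.5 μM); wound imaged at 0, 6, 12 and 24 h by inverted microscopy.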

[2] = biological target: RAC-alpha serine/threonine-protein kinase (Homo sapiens) (UniProt P31749); test: Inhibition of AKT1 (unknown origin) at 10 uM using myelin basic protein as substrate in presence of [gamma-33P]-ATP by scintillation counting analysis relative to control
Summary of the method: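 Radiometric kinase assay: kinase (5–10 mU) in 25 mM Tris pH 7.5, 0.02 mM EGTA, 0.66 mg/mL myelin basic protein, magnesium acetate and [γ-33P]ATP. The reaction was started with Mg-ATP, run 40 min at room temperature and stopped with 3% phosphoric acid. Samples were spotted on P30 filters, washed with 75 mM phosphoric acid and methanol, then scintillation counted. Tested at 10 μM; mean of three independent experiments.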

HUVEC [3] = test: Induction of apoptosis in VEGF-stimulated HUVEC assessed as early apoptotic cells at 5 uM after 24 hrs by Annexin V-FITC/propidium iodide staining based flow cytometric analysis (reference value: 7%); type: cell-based; details: human
Summary of the method: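 HUVECs plated at 5×10^5 per well and treated 24 h with 1, 5, 10 or 20 μM. Detached and adherent cells were pooled, washed in ice-cold PBS and resuspended in fresh medium. 1×10^5 cells were stained with annexin-V-FITC in annexin-V buffer for 20 min in the dark, then PI (50 μg/mL) was added. Read-out by flow cytometry.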

HT-29 = test: Antiangiogenic activity against human HT-29 cells xenografted in mouse assessed as mean vessel density in tumour at 20 to 60 mg/kg, po administered every other day for 3 weeks measured at 20 days post-treatment; type: functional

Chain of RAC-alpha serine/threonine-protein kinase (Homo sapiens) (P31749 whole entry): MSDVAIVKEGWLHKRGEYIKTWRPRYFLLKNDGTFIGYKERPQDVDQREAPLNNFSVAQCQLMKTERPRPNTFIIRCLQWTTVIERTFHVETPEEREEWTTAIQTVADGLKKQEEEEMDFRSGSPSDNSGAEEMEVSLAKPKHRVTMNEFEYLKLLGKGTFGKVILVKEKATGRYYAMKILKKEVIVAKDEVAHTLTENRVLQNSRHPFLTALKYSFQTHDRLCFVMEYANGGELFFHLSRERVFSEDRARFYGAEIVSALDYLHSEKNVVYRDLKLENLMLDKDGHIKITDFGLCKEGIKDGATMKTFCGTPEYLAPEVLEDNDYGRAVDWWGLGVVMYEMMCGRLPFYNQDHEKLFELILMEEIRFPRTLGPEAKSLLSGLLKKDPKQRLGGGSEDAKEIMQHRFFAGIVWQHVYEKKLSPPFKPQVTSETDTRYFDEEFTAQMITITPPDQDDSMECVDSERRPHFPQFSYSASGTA

inhibition [2]: 50 to 70%
SMILES: COc1ccc(NC(=O)c2cccc(/C=C3\CC(=O)N(c4ccc(C)cc4)C3=O)c2)cc1
inhibition at 2.5 µM (HUVEC [1]): 60% | Activity (HUVEC [3]): 10.1% | Activity (HT-29): 5%
